Our source for the GI50 values is ChEMBL document CHEMBL4373650, “Synthesis, conformational preferences, and biological activity of conformational analogues of the microtubule-stabilizing agents, (-)-zampanolide and (-)-dactylolide” (Medchemcomm, 2019).

Experiment [1] addresses T1, Tubulin (Homo sapiens) (UniProt P68371+Q9H4B7+P0DPH7+P68366+Q13509+Q71U36+P04350+Q3ZCM7+P07437+P68363+Q9BQE3+Q6PEY2+Q13885+Q9BVA1+Q9BUF5). The experiment is described as follows: Induction of microtubule stabilization in human PC3 cells assessed as inhibition of cell growth incubated for 72 hrs by Celltiter reagent-based assay. An outline of the steps: (§1)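 Cells kept in DMEM with 10% fetal bovine serum. Exposed to serial dilutions of each compound for 3 days, then growth read with CellTiter reagent and GI50 determined. Each compound first run as a 10-dose dilution series, then as narrower replicate 6-dose series, each a separate experiment.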

In experiment [2] the target is T1, Tubulin (Homo sapiens). Description: Induction of microtubule stabilization in human A549 cells assessed as inhibition of cell growth incubated for 72 hrs by Celltiter reagent-based assay. In a few lines:
as §1

The target in experiment [3] is T1, Tubulin (Homo sapiens). The experiment is described as follows: Induction of microtubule stabilization in human 1A9 cells assessed as inhibition of cell growth incubated for 72 hrs by Celltiter reagent-based assay. An outline of the steps: as §1

Regarding `C/C=C/C=C\C(=O)NC(O)[C@@H]1C/C=C/[C@@H]2CCC[C@H](C/C=C/C(=O)C/C(C)=C\C=C\C(=O)O1)O2` (stereo partly drawn), the GI50 in experiment [1] was found to be 56 nM; in experiment [2], 180 nM; in experiment [3] it was 120 nM.
Taken in the same sequence, the figures for `CC(=O)O[C@H]1C(=O)[C@@]2(C)[C@H]([C@H](OC(=O)c3ccccc3)[C@]3(O)C[C@H](OC(=O)[C@H](O)[C@@H](NC(=O)c4ccccc4)c4ccccc4)C(C)=C1C3(C)C)[C@]1(OC(C)=O)CO[C@@H]1C[C@@H]2O` were 4.6 nM, 6 nM and 5.2 nM.
Taken in the same sequence, the figures for `C=C1C[C@@H]2C/C=C/C(=O)C/C(C)=C\C=C\C(=O)O[C@H](C=O)C/C(C)=C/[C@H](C1)O2` were 460 nM, 950 nM and 620 nM.
On the same counts, the results for `C=C1C[C@@H]2C/C=C/C(=O)C/C(C)=C\C=C\C(=O)O[C@H]([C@H](O)NC(=O)/C=C\C=C\C)C/C(C)=C/[C@H](C1)O2` are 3.2 nM, 5.2 nM and 2.1 nM.
Turning to `C/C1=C/C=C/C(=O)O[C@H](C=O)C/C=C/[C@@H]2CCC[C@H](C/C=C/C(=O)C1)O2`, the GI50 in experiment [1], in experiment [2] and in experiment [3] was greater than 30000 nM each time.
With `C/C1=C/C=C/C(=O)O[C@H](CO)C/C=C/[C@@H]2CCC[C@H](C/C=C/C(=O)C1)O2`, the GI50 in experiment [1], in experiment [2] and in experiment [3] was greater than 30000 nM in each case.

By GI50 is commonly meant the concentration at which growth is held to half of that of the control.
